Measured values as given in ChEMBL document CHEMBL1136733, “Pyrrolopyrazinedione-based inhibitors of human hormone-sensitive lipase” (J Med Chem, 2003).

Tests used:
Hormone-sensitive lipase [1] = target: T1, Hormone-sensitive lipase (Homo sapiens, UniProt Q05469); assay: Inhibitory activity against human hormone-sensitive lipase (HSL) expressed in the baculovirus was determined by p-nitrophenyl butyrate (PNPB) assay
T1 sequence (Q05469 whole entry): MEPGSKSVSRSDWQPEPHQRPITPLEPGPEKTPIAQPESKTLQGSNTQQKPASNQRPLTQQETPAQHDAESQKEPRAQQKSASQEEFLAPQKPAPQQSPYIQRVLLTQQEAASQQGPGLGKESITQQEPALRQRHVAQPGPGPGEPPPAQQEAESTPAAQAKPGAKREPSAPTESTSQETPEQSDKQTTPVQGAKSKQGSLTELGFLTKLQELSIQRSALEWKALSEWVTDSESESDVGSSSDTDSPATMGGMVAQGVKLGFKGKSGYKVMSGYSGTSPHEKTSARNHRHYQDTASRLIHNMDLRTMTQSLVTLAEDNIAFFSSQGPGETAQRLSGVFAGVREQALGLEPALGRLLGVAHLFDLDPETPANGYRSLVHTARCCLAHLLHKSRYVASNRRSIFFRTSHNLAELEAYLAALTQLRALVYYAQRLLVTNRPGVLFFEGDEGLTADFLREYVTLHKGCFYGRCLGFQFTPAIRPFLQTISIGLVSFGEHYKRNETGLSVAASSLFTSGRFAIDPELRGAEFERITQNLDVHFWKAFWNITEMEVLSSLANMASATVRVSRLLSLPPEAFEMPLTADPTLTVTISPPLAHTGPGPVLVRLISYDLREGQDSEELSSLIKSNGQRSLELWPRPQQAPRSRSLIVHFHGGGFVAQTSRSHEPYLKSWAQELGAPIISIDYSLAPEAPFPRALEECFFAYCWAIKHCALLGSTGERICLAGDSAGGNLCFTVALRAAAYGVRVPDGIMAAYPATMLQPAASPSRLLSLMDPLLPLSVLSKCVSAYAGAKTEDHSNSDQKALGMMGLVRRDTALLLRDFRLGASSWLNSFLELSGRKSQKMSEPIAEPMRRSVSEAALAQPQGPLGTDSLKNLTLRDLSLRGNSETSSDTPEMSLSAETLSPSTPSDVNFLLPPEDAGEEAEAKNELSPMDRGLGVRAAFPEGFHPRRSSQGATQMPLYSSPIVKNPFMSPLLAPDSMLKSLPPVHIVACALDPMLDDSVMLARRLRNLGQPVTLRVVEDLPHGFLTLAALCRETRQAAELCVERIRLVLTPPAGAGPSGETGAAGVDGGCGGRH
How it was run: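 Recombinant human HSL (His-tagged, Sf9/baculovirus, Ni-NTA purified), 10 ng per reaction in 20 mM KPO4 pH 7.4, 1 mM EDTA, 0.1% Triton X-100, 5 mM p-nitrophenyl butyrate, 5% DMSO. Incubated 1 h at 27 °C, absorbance read at 400 nm. Full 8-point IC50 curves run in triplicate.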

Hormone-sensitive lipase [2] = target: T1, Hormone-sensitive lipase; assay: Inhibitory activity against Human Hormone-sensitive lipase (HSL) expressed in the baculovirus was determined by HSL [14 C] cholesteryl oleate assay
How it was run: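 Recombinant human HSL from Sf9/baculovirus expression, Ni-NTA purified. Substrate was a [14C]cholesteryl oleate emulsion. IC50 derived from 8-point concentration curves run in triplicate.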

IC50 (Hormone-sensitive lipase [1]): 210 nM
IC50 (Hormone-sensitive lipase [2]): 260 nM
SMILES: COC(=O)C1CC2(COCc3ccccc3)C(=O)N(CCCCc3ccccc3)CC(=O)N2C1c1ccco1 (configuration not stated)
